Results published in ChEMBL document CHEMBL1145920 (J Med Chem, 2003).
In brackets after ≈: the same amount, converted by molar mass. One block for each molecule: values may come before it.

Assays:
[1] = molecular target: T1, Vascular endothelial growth factor receptor 2 (Homo sapiens, UniProt P35968); test: Inhibition of Vascular endothelial growth factor receptor 2 autophosphorylation by VEGF in human umbilical vein endothelial cells (HUVECs) at 200 nM; format: cell-based; conditions: HUVEC
In short: (§1)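 Subconfluent HUVECs serum-starved 1 h at 37 °C in EBM-2 with 0.05% BSA, with drug or DMSO present, then stimulated with 10 ng/mL human VEGF for 5 min. Lysates protein-normalized, anti-VEGF-R2 immunoprecipitated, run on SDS-PAGE, antiphosphotyrosine immunoblot, ECL.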

[2] = molecular target: Vascular endothelial growth factor receptor 1 (Homo sapiens, UniProt P17948); test: Inhibition of Vascular endothelial growth factor receptor 1
Vascular endothelial growth factor receptor 1, sequence (P17948 whole entry, the tested form may be a part): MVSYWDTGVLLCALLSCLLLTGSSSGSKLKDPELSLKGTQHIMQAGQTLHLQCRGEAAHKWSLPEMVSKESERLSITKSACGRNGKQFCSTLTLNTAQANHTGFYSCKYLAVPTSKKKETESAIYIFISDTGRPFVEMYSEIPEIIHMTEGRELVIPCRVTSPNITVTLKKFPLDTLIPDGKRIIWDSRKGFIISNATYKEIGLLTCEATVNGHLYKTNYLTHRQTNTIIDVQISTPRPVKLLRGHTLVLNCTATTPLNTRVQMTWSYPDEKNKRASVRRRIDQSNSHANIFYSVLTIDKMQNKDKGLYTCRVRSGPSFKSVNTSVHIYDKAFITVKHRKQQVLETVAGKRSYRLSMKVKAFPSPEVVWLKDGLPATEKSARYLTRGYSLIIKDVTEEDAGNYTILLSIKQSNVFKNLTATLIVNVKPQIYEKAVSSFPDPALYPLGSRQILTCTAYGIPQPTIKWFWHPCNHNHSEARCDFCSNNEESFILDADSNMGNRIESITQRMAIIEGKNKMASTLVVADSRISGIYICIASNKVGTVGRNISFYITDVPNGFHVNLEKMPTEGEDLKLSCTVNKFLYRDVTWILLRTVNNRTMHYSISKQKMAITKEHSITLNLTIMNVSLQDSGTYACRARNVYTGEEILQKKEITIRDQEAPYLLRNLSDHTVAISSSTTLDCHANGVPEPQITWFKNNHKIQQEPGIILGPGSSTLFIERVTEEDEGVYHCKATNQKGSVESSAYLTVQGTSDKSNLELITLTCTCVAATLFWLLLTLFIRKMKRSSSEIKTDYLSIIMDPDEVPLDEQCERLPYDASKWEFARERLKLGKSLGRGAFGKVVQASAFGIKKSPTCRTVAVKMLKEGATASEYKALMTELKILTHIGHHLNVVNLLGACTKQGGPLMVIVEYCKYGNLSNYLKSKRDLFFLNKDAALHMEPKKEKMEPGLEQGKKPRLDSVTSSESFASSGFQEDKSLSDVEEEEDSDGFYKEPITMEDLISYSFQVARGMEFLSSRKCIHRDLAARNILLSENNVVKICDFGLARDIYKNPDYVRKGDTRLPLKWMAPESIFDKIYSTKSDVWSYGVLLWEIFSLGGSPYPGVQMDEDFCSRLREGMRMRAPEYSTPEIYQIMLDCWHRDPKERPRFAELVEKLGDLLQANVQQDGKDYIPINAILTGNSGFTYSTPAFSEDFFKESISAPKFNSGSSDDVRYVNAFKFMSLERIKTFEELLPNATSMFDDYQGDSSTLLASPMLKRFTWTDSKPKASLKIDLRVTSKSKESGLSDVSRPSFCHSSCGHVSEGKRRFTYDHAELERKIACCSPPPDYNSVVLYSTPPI
In short: (§2)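 Baculovirus-expressed human kinase cytoplasmic domains; ELISA-type assay with time-resolved fluorescence readout (Eu-N1 antiphosphotyrosine antibody). […] For VEGF-R2, PLC-γ/GST fusion substrate and 15 min at 37 °C.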

[3] = molecular target: T1, Vascular endothelial growth factor receptor 2; conditions: HUVEC, 10 nM
[4] = molecular target: Mitogen-activated protein kinase 14 (Homo sapiens, UniProt Q16539); test: Inhibition of Mitogen-activated protein kinase p38 alpha
In short: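 Enzyme was activated recombinant human GST-p38α.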

[5] = molecular target: Serine/threonine-protein kinase Chk2 (Homo sapiens, UniProt O96017); test: Inhibition of Serine/threonine-protein kinase Chk2 (CDS1 receptor)
Mus musculus [6] = test: In vivo antitumor activity against SVR tumor growth in nude mice by oral administration of 10 mg/kg b.i.d. for 10 days; format: functional; conditions: 240 h
In short: (§3)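 Female athymic nu/nu mice, 6–8 weeks old; 1×10^6 SVR murine angiosarcoma cells implanted sc in right flank with Matrigel (1:1 v/v). At tumor volumes of 80–180 mm³, randomized (usually 8–10/group) and dosed orally b.i.d. (T = 0, 8 h), 0.35–23.8 mg/kg at 100 μL/dose; vehicles PG:Tween 80 (1:1) or 1% HOAc. Caliper tumor volumes every 3–4 days; Mann–Whitney test.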

[7] = molecular target: Mast/stem cell growth factor receptor Kit (Homo sapiens, UniProt P10721); test: Inhibition of Proto-oncogene tyrosine-protein kinase Kit
[8] = molecular target: T2, Receptor-type tyrosine-protein kinase FLT3 (Homo sapiens, UniProt P36888); test: Inhibition of Tyrosine-protein kinase receptor FLT3 (fms-related tyrosine kinase 3) receptor
T2 sequence (P36888 whole entry): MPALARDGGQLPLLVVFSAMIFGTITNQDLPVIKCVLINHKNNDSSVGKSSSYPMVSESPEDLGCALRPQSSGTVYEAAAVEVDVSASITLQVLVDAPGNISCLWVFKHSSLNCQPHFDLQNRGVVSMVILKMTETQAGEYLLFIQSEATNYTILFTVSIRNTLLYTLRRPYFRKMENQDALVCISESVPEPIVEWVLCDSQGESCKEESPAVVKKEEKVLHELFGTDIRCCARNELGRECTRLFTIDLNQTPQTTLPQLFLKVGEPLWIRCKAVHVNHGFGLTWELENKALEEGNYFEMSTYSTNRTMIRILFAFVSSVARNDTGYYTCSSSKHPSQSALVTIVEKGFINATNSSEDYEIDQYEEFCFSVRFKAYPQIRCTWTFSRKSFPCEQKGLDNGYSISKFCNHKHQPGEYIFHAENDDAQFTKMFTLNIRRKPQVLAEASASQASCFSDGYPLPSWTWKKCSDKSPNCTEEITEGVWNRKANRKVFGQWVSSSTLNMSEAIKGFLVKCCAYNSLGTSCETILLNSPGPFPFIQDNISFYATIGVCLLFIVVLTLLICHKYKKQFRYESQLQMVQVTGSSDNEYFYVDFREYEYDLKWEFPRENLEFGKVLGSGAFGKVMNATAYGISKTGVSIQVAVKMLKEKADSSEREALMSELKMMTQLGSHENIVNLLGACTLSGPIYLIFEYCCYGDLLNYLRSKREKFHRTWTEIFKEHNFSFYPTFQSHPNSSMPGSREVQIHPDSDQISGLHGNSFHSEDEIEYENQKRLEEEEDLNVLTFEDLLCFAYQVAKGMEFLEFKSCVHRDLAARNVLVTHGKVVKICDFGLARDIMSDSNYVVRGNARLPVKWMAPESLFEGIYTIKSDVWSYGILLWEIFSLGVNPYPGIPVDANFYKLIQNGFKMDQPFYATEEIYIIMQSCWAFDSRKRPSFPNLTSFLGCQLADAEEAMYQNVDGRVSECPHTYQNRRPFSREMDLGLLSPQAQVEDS
In short: (§4)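 Recombinant human cytoplasmic kinase domains (TrkA, Flt-3) expressed in baculovirus-infected insect cells. […] Eu-N1 antiphosphotyrosine detection by time-resolved fluorescence.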

[9] = molecular target: T1, Vascular endothelial growth factor receptor 2; test: Inhibition of human Vascular endothelial growth factor receptor 2
In short: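 Baculovirus-expressed recombinant human VEGF-R2 cytoplasmic domain was assayed by ELISA with a GST–phospholipase C-γ fusion substrate. […] Eu-N1 antiphosphotyrosine was added for 1 h at 37 °C and read by time-resolved fluorescence. IC50 came from nonlinear sigmoidal fits, averaging at least 3 determinations.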

[10] = molecular target: T3, Vascular endothelial growth factor receptor (Homo sapiens) (UniProt P17948+P35916+P35968); conditions: Capillary, HUVEC, 400 nM
T3 sequence (P17948 whole entry, looked up): as the sequence (P17948 whole entry, the tested form may be a part) above
T3 sequence (P35916 whole entry, looked up): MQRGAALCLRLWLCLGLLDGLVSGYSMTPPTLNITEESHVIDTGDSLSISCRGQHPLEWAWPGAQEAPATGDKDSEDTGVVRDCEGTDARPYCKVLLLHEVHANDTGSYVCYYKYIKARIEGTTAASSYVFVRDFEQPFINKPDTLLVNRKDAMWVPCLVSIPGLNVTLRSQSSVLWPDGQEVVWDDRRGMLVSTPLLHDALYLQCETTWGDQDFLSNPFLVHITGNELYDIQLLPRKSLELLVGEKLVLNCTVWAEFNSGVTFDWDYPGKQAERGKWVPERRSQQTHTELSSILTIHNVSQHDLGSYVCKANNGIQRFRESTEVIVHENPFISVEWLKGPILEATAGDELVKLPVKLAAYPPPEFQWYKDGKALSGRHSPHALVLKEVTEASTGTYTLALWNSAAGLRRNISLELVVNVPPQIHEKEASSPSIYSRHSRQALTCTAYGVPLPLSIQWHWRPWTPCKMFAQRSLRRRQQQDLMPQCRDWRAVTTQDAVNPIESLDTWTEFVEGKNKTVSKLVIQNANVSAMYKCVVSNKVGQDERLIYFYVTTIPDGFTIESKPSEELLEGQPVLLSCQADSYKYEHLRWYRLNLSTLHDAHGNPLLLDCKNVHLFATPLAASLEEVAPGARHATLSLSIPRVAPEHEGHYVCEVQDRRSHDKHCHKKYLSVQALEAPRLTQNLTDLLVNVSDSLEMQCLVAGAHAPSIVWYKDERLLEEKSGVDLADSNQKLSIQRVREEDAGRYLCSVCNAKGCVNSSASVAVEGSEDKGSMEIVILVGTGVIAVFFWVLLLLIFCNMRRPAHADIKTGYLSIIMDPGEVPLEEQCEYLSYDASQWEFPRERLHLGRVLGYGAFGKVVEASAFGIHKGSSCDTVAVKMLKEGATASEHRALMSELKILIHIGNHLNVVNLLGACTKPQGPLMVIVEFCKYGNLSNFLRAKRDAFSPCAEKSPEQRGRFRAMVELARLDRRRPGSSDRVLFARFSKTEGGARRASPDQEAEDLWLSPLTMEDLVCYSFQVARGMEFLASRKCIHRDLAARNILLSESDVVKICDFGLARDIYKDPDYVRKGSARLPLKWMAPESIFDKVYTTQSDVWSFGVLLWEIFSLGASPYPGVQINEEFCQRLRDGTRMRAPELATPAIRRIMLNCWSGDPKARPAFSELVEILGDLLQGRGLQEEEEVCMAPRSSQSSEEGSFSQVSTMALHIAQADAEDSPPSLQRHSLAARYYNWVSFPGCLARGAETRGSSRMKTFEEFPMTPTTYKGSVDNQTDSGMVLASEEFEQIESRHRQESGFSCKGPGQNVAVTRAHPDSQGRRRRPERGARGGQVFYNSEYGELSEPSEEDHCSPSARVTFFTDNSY
T3 sequence (P35968 whole entry, looked up): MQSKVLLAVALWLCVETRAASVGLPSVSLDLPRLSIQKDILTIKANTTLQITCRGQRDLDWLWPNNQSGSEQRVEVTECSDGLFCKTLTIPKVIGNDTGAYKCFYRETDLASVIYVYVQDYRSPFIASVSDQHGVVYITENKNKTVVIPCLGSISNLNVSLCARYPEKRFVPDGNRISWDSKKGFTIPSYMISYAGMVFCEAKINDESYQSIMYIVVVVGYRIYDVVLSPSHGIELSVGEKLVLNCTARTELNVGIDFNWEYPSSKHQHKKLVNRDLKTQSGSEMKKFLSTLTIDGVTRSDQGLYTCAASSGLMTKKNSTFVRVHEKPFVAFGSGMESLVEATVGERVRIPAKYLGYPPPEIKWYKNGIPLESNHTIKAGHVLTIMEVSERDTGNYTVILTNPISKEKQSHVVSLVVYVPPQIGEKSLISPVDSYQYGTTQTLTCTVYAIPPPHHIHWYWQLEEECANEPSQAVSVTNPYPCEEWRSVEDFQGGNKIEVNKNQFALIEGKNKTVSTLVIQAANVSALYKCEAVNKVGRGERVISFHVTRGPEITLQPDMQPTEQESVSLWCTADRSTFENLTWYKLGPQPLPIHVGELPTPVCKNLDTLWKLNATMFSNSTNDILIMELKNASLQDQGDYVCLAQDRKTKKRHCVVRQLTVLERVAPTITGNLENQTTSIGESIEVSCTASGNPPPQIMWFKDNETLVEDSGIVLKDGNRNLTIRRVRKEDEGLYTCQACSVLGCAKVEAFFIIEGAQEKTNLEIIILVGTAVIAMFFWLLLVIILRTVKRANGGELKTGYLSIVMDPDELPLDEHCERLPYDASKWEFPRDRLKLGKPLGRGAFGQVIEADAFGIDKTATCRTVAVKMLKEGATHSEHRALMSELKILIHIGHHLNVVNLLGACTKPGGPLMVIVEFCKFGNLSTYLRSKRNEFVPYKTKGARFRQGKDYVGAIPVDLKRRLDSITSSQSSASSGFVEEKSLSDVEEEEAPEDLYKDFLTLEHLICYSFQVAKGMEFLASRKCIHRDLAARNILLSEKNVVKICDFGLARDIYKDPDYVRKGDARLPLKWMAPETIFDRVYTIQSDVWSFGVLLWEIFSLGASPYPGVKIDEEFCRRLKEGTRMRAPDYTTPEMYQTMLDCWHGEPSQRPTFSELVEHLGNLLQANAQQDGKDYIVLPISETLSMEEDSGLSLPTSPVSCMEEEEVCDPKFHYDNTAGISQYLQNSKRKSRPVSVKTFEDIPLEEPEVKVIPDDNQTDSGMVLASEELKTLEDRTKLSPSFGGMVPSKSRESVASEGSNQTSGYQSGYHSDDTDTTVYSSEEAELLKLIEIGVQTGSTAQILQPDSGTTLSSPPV

[11] = molecular target: High affinity nerve growth factor receptor (Homo sapiens, UniProt P04629); test: Inhibition of TrkA receptor; in short: as §4
[12] = molecular target: T1, Vascular endothelial growth factor receptor 2; conditions: HUVEC, 100 nM
[13] = molecular target: Vascular endothelial growth factor receptor 3 (Homo sapiens, UniProt P35916); test: Inhibition of Vascular endothelial growth factor receptor 3
Vascular endothelial growth factor receptor 3, sequence (P35916 whole entry, the tested form may be a part): as the sequence (P35916 whole entry, looked up) above
In short: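 Recombinant human VEGF-R3 cytoplasmic domain was expressed in baculovirus-infected insect cells and assayed by ELISA as for VEGF-R2, with PLC-γ/GST fusion substrate. […] Read-out was Eu-antiphosphotyrosine time-resolved fluorescence.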

Mus musculus [14] = test: Antitumor activity against SVR tumor growth in mice by administration of 20 mg/kg b.i.d.; format: functional; conditions: oral; in short: as §3
[15] = molecular target: Cyclin-dependent kinase 1/cyclin B (Homo sapiens, UniProt P06493); test: Inhibition of Cyclin-dependent kinase 1-cyclin B; format: protein-complex assay
In short: (§5)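 Enzymes were baculovirus-expressed recombinant human cytoplasmic domains: CDK1/cyclinB and CHK1.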

[16] = Solubility was determined; format: physicochemical
[17] = molecular target: Mitogen-activated protein kinase 8 (Homo sapiens, UniProt P45983); test: Inhibition of c-Jun N-terminal kinase 1-beta 1
Mus musculus [18] = test: Inhibition of murine SVR angiosarcoma in mice administered b.i.d. for 10 days; format: functional; conditions: oral, 240 h, read-out: MED; in short: as §3
[19] = molecular target: T3, Vascular endothelial growth factor receptor (Homo sapiens); conditions: HUVEC, 40 nM
[20] = molecular target: Protein kinase C, PKC; classical (Rattus norvegicus, UniProt P05696+P68403+P63319); test: Inhibition of rat brain Protein kinase C
In short: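 Enzyme was purified rat brain PKC, a mixture of the Ca2+-dependent α, β and γ isozymes.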

[21] = molecular target: T3, Vascular endothelial growth factor receptor (Homo sapiens); conditions: HUVEC, 100 nM
[22] = molecular target: Fibroblast growth factor receptor 1 (Homo sapiens, UniProt P11362); test: Inhibition of Fibroblast growth factor receptor 1
Fibroblast growth factor receptor 1, sequence (P11362 whole entry): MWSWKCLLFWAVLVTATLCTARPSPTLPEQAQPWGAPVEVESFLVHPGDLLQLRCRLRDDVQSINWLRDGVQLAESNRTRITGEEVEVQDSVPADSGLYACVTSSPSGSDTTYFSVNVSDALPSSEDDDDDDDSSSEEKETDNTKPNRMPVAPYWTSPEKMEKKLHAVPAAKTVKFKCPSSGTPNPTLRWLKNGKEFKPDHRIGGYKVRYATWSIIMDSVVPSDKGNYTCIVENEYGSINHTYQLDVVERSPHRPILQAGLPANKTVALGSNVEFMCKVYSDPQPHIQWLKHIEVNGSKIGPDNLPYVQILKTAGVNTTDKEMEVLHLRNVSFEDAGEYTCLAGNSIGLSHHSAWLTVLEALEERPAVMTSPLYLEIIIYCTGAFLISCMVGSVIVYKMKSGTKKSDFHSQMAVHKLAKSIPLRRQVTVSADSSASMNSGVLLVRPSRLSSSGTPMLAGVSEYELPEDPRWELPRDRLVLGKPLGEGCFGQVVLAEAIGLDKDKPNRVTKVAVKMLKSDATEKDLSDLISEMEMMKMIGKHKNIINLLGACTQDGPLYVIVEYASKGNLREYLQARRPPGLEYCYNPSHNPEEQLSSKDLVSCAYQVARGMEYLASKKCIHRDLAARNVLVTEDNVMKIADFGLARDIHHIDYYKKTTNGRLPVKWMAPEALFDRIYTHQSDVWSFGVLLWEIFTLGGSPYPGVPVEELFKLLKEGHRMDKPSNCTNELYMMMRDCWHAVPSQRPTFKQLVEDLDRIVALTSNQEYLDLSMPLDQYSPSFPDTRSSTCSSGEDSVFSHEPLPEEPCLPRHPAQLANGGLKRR

[23] = molecular target: T4, Serine/threonine-protein kinase Chk1 (Homo sapiens, UniProt O14757); test: Inhibition of Serine/threonine-protein kinase Chk1; in short: as §5
T4 sequence (O14757 whole entry): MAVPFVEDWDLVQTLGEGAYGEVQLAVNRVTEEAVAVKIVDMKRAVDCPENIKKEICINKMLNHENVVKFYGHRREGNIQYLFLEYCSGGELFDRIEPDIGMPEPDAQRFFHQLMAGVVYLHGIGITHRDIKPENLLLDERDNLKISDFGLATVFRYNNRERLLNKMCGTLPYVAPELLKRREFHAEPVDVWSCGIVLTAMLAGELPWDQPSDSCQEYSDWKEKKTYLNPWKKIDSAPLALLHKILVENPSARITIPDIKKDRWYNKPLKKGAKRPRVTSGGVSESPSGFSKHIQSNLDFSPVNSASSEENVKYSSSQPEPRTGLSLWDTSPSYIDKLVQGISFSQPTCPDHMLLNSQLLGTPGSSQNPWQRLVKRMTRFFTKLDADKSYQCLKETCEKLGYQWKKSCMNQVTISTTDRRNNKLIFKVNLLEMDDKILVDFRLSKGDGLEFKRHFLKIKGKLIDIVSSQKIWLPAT

[24] = Plasma level in rats at 30 mg/kg; format: ADME, organism-based; parameters: dose 30 mg/kg; conditions: rat
In short: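 Fasted adult male Sprague–Dawley rats (n = 3) given a single oral gavage dose at 2 mL/kg in 3:1 gelucire/PG vehicle. Plasma prepared by acetonitrile protein precipitation and analyzed by HPLC–tandem MS.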

Angiopoietin-1 receptor = Angiopoietin-1 receptor (Homo sapiens, UniProt Q02763); test: Inhibition of Tyrosine protein kinase receptor TIE-2; in short: as §2
[25] = molecular target: T1, Vascular endothelial growth factor receptor 2; test: Inhibition of Vascular endothelial growth factor receptor 2 autophosphorylation by VEGF in human umbilical vein endothelial cells (HUVECs) at 100 nM; format: cell-based; conditions: HUVEC; in short: as §1
[26] = molecular target: T1, Vascular endothelial growth factor receptor 2; test: Inhibition of Vascular endothelial growth factor receptor 2 autophosphorylation by VEGF in human umbilical vein endothelial cells (HUVECs) at 10 nM; format: cell-based; conditions: HUVEC; in short: as §1
Mus musculus [27] = test: Antitumor activity against SVR tumor growth in mice by administration of 23.8 mg/kg b.i.d.; format: functional; conditions: oral; in short: as §3
[28] = molecular target: T1, Vascular endothelial growth factor receptor 2; test: In vitro inhibitory concentration against human vascular endothelial growth factor receptor 2; in short: as §2
[29] = molecular target: T1, Vascular endothelial growth factor receptor 2; test: Inhibition of Vascular endothelial growth factor receptor 2 autophosphorylation by VEGF in human umbilical vein endothelial cells (HUVECs) at 50 nM; format: cell-based; conditions: HUVEC; in short: as §1

T1 sequence (P35968 whole entry): as the sequence (P35968 whole entry, looked up) above

Compound: CCOCc1ccc2c(c1)c1c3c(c4c(c1n2CCCO)Cc1ccccc1-4)C(=O)NC3
- inhibition [25]: 100%
- inhibition [26]: 75%

Compound: CC(C)OCc1ccc2c(c1)c1c3c(c4c(c1n2CCCOC(=O)CN(C)C)Cc1ccccc1-4)C(=O)NC3 [CEP-7055]
- inhibition in vivo at 23.8 mg/kg (Mus musculus [27]): 70%

Compound: CC(C)OCc1ccc2[nH]c3c4c(c5c(c3c2c1)CNC5=O)-c1ccccc1C4
- IC50 [28]: 55 nM

Compound: CC(C)(C)OCc1ccc2c(c1)c1c3c(c4c(c1n2CCCO)Cc1ccccc1-4)C(=O)NC3
- inhibition [26]: 100%
- inhibition [29]: 100%

Compound: CCCCOCc1ccc2c(c1)c1c3c(c4c(c1n2CCCO)Cc1ccccc1-4)C(=O)NC3
- inhibition [1]: 100%

Compound: O=C1NCc2c1c1c(c3[nH]c4ccccc4c23)Cc2ccccc2-1
- IC50 [28]: 110 nM

Compound: CC(C)[S+]([O-])Cc1ccc2c(c1)c1c3c(c4c(c1n2CCCO)Cc1ccccc1-4)C(=O)NC3 (configuration not stated)
- IC50 [28]: 309 nM

Compound: O=C1NCc2c3c(c4[nH]c5ccccc5c4c21)Cc1ccccc1-3
- IC50 [28]: 414 nM

Compound: COC(C)c1ccc2c(c1)c1c3c(c4c(c1n2CCCO)Cc1ccccc1-4)C(=O)NC3 (configuration not stated)
- inhibition [25]: 100%
- inhibition [26]: 25%

Compound: CCSCc1ccc2c(c1)c1c3c(c4c(c1n2CCCO)Cc1ccccc1-4)C(=O)NC3
- inhibition [1]: 100%

Compound: CCCOCc1ccc2c(c1)c1c3c(c4c(c1n2CCCO)Cc1ccccc1-4)C(=O)NC3
- inhibition [1]: 100%

Compound: Cc1ccc2c(c1)c1c3c(c4c(c1n2CCCO)Cc1ccccc1-4)C(=O)NC3
- IC50 [28]: 163 nM

Compound: O=C1NCc2c1c1c(c3c2c2cc(Br)ccc2n3CCCO)Cc2ccccc2-1
- IC50 [28]: 104 nM

Compound: CC(=O)c1ccc2c(c1)c1c3c(c4c(c1n2CCCO)Cc1ccccc1-4)C(=O)NC3
- IC50 [28]: 187 nM

Compound: O=Cc1ccc2c(c1)c1c3c(c4c(c1n2CCCO)Cc1ccccc1-4)C(=O)NC3
- IC50 [28]: 105 nM

Further lines, with some results ahead:

- inhibition [1]: 100%
Compound: CC(C)SCc1ccc2c(c1)c1c3c(c4c(c1n2CCCO)Cc1ccccc1-4)C(=O)NC3

- IC50 [2]: 16 nM
- inhibition [3]: 75%
- IC50 [4]: > 10000 nM
- IC50 [5]: > 3000 nM
- IC50 [7]: 57 nM
- IC50 [8]: 1.6 nM
- IC50 [9]: 8 nM
- inhibition [10]: 89%
- IC50 [11]: > 3000 nM
- inhibition [12]: 100%
- IC50 [13]: 4 nM
- IC50 [15]: > 10000 nM
- solubility [16]: 10 µg/mL (≈ 22.7 µM)
- IC50 [17]: 448 nM
- inhibition [19]: 21%
- IC50 [20]: > 10000 nM
- inhibition [21]: 75%
- IC50 [22]: 162 nM
- IC50 [23]: > 3000 nM
- Cmax [24]: 100 ng/mL
- IC50 (Angiopoietin-1 receptor): > 10000 nM
Compound: CC(C)OCc1ccc2c(c1)c1c3c(c4c(c1n2CCCO)Cc1ccccc1-4)C(=O)NC3 [CEP-5214]
- inhibition in vivo at 10 mg/kg (Mus musculus [6]): 57%
- inhibition in vivo at 20 mg/kg (Mus musculus [14]): 70%
- minimal effective dose (Mus musculus [18]): 3 mg/kg

- IC50 [28]: 35 nM
Compound: CCC(CC)OCc1ccc2c(c1)c1c3c(c4c(c1n2CCCO)Cc1ccccc1-4)C(=O)NC3

- inhibition [29]: 100%
Compound: CC[C@@H](C)OCc1ccc2c(c1)c1c3c(c4c(c1n2CCCO)Cc1ccccc1-4)C(=O)NC3

- IC50 [28]: 276 nM
Compound: CC(C)CCOCc1ccc2c(c1)c1c3c(c4c(c1n2CCCO)Cc1ccccc1-4)C(=O)NC3

- inhibition [29]: 100%
Compound: CC[C@H](C)OCc1ccc2c(c1)c1c3c(c4c(c1n2CCCO)Cc1ccccc1-4)C(=O)NC3
